Screening results as filed in PubChem.
This is a sample that favours compounds with a hit; in the whole collection about 2.3% have one here.
ABCG2 block: human ABCG2 inhibition, ABCB1 as counter-screen; AID 1325; inhibition, % at 6.6 µM; 0.1% of 190,000 active; IgMXP3 cells, JC-1 efflux, flow cytometry;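 active = inhibition above 80%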;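 note: 0% = DMSO and 100% = nicardipine control wells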
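Read-out basis: Efflux inhibition in percent versus controls | Test system: ABCG2 IgMXP3 and barcoded ABCB1 CCRF-Adr cell mix | Quantity: 3 million cells/mL in well | Schedule: 10 min at 25 °C | Control set: Nicardipine as high control, DMSO as low control | Reagent: JC-1 as fluorescent efflux pump substrate | Signal: Flow cytometry of retained JC-1 fluorescence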
MEKK3 PB1 HTS: raises or lowers MEK5 binding to the human MEKK3 PB1 domain; 1.4% of 290,000 active; binding response (% of control), % at 10 µM; bead-based flow cytometry, Alexa488-MEK5 binding to MEKK3; actives lie on both sides; 0 = blocked by unlabeled MEK5, 100 = vehicle;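 active = binding response more than 3 SD above or below the average of its plate-row segment, actives on both sides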;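 note: Alexa488 bead fluorescence after subtracting the streptavidin-only scavenger bead signal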
MEKK2mut PB1 HTS: signal of MEK5 binding to mutant human MEKK2 PB1 domain; bead flow cytometry, Alexa488-MEK5 binding to MEKK2 mutant; percent response, % at 10 µM; 0.35% of 290,000 active; AID 1530; in the data active = percent response above about 24%, passing the limit was not always enough
ABCB1 inh: inhibitors of human ABCB1 transporter, ABCG2 counter-screen; 0.067% of 190,000 active; inhibition, % at 6.6 µM; AID 1326; CCRF-Adr cells, JC-1 efflux, flow cytometry; in the data active = inhibition above about 40%;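 note: 0% = vehicle and 100% = reference inhibitor; higher value means more JC-1 retained so stronger ABCB1 efflux block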
MEKK2wt PB1 HTS: raises or lowers MEK5 binding to wildtype human MEKK2 PB1 domain. 1.1% of 290,000 active. binding response (% of control), % at 10 µM. AID 1531. bead flow cytometry, Alexa488-MEK5 binding to MEKK2 WT; actives lie on both sides. Q9Y2U5; in the data active = binding response below about 67% or above about 130%
ABCB1 confirm: inhibits human ABCB1 efflux, confirmed at single point; 7% of 270 active; AID 1451; CCRF-Adr cells, JC-1 efflux, flow cytometry; inhibition, % at 6.6 µM; shares compounds with ABCG2 block;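 active = inhibition of pump activity above 50%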;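 note: 0% = DMSO and 100% = nicardipine full pump inhibition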
ABCG2 confirm: confirmation of human ABCG2 transporter inhibitors, ABCB1 counter-screen | inhibition, % at 6.6 µM | shares compounds with ABCG2 block | 6% of 270 active | AID 1453 | IgMXP3 cells, JC-1 efflux, flow cytometry;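 active = inhibition above 50%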;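 note: 0% = DMSO wells and 100% = nicardipine pump inhibitor wells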
IgMXP3 fluor: IgMXP3 autofluorescence flag for ABCG2 confirmation; 30% of 270 active; shares compounds with ABCG2 block; fluorescence at 6.6 µM; IgMXP3 cells, compound autofluorescence 488/530 nm, flow; active compounds read high;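 active = fluorescence in ABCG2-expressing cells above the plate's control-well mean plus 3 SD, cut at about 15 in these data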;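 note: median cell fluorescence with compound minus that of DMSO-treated control cells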
CCRF autofluor: counter-screen for ABCB1 inhibitors: compound fluorescence in CCRF-Adr cells | shares compounds with ABCG2 block | 30% of 270 active | fluorescence at 6.6 µM | compound autofluorescence 488/530 nm, flow cytometry; active compounds read high;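 active = fluorescence beyond the plate control mean plus 3 SD, with a fluorescence-to-maximum score over 2, cut at about 25 in these data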
Active calls of the source: *; [ ] = dose if it differs, or a comment.

Screening O=c1nc(N/N=C/c2ccccn2)cn[nH]1 returned ABCG2 block 8, MEKK3 PB1 HTS 3.0*[inhibitor], MEKK2mut PB1 HTS -18, ABCB1 inh 1 and MEKK2wt PB1 HTS 4.0*[inhibitor].
`CCCC(=O)Nc1sc2c(c1C(=O)OCC)CC(C)(C)OC2` gave ABCG2 block 2, MEKK3 PB1 HTS 87, MEKK2mut PB1 HTS -8, ABCB1 inh 0 and MEKK2wt PB1 HTS 83.
`Cc1ccc(CSc2nnc(-c3ccncc3)n2C)cc1` gave ABCG2 block 2, MEKK3 PB1 HTS 106, MEKK2mut PB1 HTS 3, ABCB1 inh 0 and MEKK2wt PB1 HTS 106.
Cc1ccccc1-n1c(SCC(=O)Nc2ccccc2)nc2nc3c(cc2c1=O)CCCC3 was read as ABCG2 block 36, MEKK3 PB1 HTS 106, MEKK2mut PB1 HTS 1, ABCB1 inh 46*, MEKK2wt PB1 HTS 103, ABCB1 confirm 48, ABCG2 confirm 23, IgMXP3 fluor 0.71 and CCRF autofluor 91*.
`COc1ccc(C(O)c2ncc(C(F)(F)F)cc2Cl)cc1` (configuration not stated) gave MEKK3 PB1 HTS 99, MEKK2mut PB1 HTS 1 and MEKK2wt PB1 HTS 102.
Cc1ccccc1N(C(=O)Cc1c[nH]c2ccccc12)C(C(=O)NC1CCCCC1)c1ccco1 (configuration not stated) was read as ABCG2 block 1, MEKK3 PB1 HTS 98, MEKK2mut PB1 HTS -2, ABCB1 inh 1 and MEKK2wt PB1 HTS 98.
Screening O=[N+]([O-])c1ccc(CSc2nc3ccccc3o2)cc1 returned ABCG2 block 20, MEKK3 PB1 HTS 94, MEKK2mut PB1 HTS -5, ABCB1 inh 1 and MEKK2wt PB1 HTS 91.
Screening CN1C(=O)C(=O)/C(=C(/O)c2ccccc2)C1c1ccc(Br)cc1 (configuration not stated) returned MEKK3 PB1 HTS 107, MEKK2mut PB1 HTS 6 and MEKK2wt PB1 HTS 111.
`O=C(Nc1ccc(F)cc1)NC1CCN(Cc2nnnn2Cc2ccco2)CC1` gave ABCG2 block 83*, MEKK3 PB1 HTS 98, MEKK2mut PB1 HTS -7, ABCB1 inh 1, MEKK2wt PB1 HTS 95, ABCB1 confirm 1, ABCG2 confirm 21, IgMXP3 fluor -1.7 and CCRF autofluor -2.9.
COc1cc(/C=C2/CCc3ccccc3C2=O)cc(OC)c1OC was read as ABCG2 block 87*, MEKK3 PB1 HTS 105, MEKK2mut PB1 HTS 20, ABCB1 inh 7, MEKK2wt PB1 HTS 120, ABCB1 confirm 2, ABCG2 confirm 44, IgMXP3 fluor -1.6 and CCRF autofluor -1.7.
N#C/C(=C/c1ccc(N2CCCCC2)o1)C(=O)Nc1ccc(Cl)cc1 was read as ABCG2 block 82*, MEKK3 PB1 HTS 93, MEKK2mut PB1 HTS 4, ABCB1 inh 45*, MEKK2wt PB1 HTS 88, ABCB1 confirm -48, ABCG2 confirm -66, IgMXP3 fluor 171* and CCRF autofluor 118*.
Screening CCn1c(/C=C/N(C(C)=O)c2ccccc2)[n+](CC)c2ccc(Cl)cc21 returned ABCG2 block -3, MEKK3 PB1 HTS 109, MEKK2mut PB1 HTS -1, ABCB1 inh 0 and MEKK2wt PB1 HTS 104.
For COC(=O)[C@H](Cc1ccccc1)[C@@H](C)OS(N)(=O)=O the results were MEKK3 PB1 HTS 103, MEKK2mut PB1 HTS 2 and MEKK2wt PB1 HTS 99.
